# From ChEMBL document CHEMBL1667749, “Design & synthesis of N'-[substituted] pyridine-4-carbohydrazides as potential anticonvulsant agents” (Eur J Med Chem, 2011)
# Activity calls are given as the source filed them. The rule behind the calls is not given here.
# Key:
# Mus musculus [1] = assay: Anticonvulsant activity in ip dosed albino CF-1 mouse assessed as protection against 6 Hz psychomotor seizure after 1 hr by minimal clonic seizure test; format: functional; conditions: albino CF-1, ip
# Procedure, shortened: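 Quantitative 6 Hz test in male CF-1 mice dosed i.p.; 32 mA for 3 s via corneal electrodes at time of peak effect; ED50 with 95% confidence interval, slope and standard error reported.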
# Mus musculus [2] = assay: Neurotoxicity in albino CF-1 mouse assessed as motor impairment at 300 mg/kg, ip after 0.5 hrs by rotarod test; format: toxicity, organism-based; design: dose 300 mg/kg, route intraperitoneal; conditions: in vivo
# Procedure, shortened: (§1)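 Minimal motor impairment in male CF-1 mice by rotorod after i.p. dosing; toxic if animal falls off rotating rod 3 times within 1 min. Screen doses 30, 100, 300 mg/kg; quantitative TD50 (95% confidence interval) determined at time of peak effect.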
# Mus musculus [3] = assay: Anticonvulsant activity in albino CF-1 mouse assessed as protection against maximal electroshock-induced seizures at 300 mg/kg, ip after 0.5 hrs; format: functional, organism-based; design: dose 300 mg/kg
# Procedure, shortened: (§2)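 Male CF-1 mice (18–25 g), i.p. in 0.5% methyl cellulose at 30, 100 and 300 mg/kg; MES: 60 Hz, 50 mA, 0.2 s through tetracaine-primed corneal electrodes; protection = abolished hind limb tonic extension. Value given as minimum dose active in half or more of mice.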
# Mus musculus [4] = assay: Anticonvulsant activity in albino CF-1 mouse assessed as protection against 6 Hz psychomotor seizure at 100 mg/kg, ip after 4 hrs by minimal clonic seizure test; format: functional, organism-based; design: dose 100 mg/kg
# Procedure, shortened: (§3)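 Male CF-1 mice (18–25 g), i.p. 100 mg/kg in 0.5% methyl cellulose suspension; 6 Hz corneal stimulation, 32 mA for 3 s, four mice per time point. Protected if no minimal clonic phase with stereotyped automatistic behaviour.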
# Mus musculus [5] = assay: Anticonvulsant activity in albino CF-1 mouse assessed as protection against subcutaneous metrazol-induced seizures at 300 mg/kg, ip after 0.5 hrs; format: functional, organism-based; design: dose 300 mg/kg
# Procedure, shortened: (§4)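 Male CF-1 mice, i.p. at 30, 100, 300 mg/kg in 0.5% methyl cellulose; metrazol dose convulsing 97% of animals injected s.c. in midline neck fold, mice isolated and watched 30 min; protected if no 3–5 s clonic spasm episode of limbs, jaws or vibrissae.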
# [6] = Octanol-phosphate buffer partition coefficient, log P of the compound at 5 mg, after 24 hrs by UV spectroscopic analysis; format: physicochemical
# Procedure, shortened: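 5 mg compound added to 10 mL octanol plus 10 mL phosphate buffer in stoppered tube, mechanically shaken 24 h at room temperature, then left in separating funnel 6 h to equilibrate.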
# Mus musculus [7] = assay: Anticonvulsant activity in albino CF-1 mouse assessed as protection against 6 Hz psychomotor seizure at 100 mg/kg, ip after 0.5 hrs by minimal clonic seizure test; format: functional; procedure, shortened: as §3
# Mus musculus [8] = assay: Anticonvulsant activity in albino CF-1 mouse assessed as protection against maximal electroshock-induced seizures at 300 mg/kg, ip after 2 hrs; format: functional, organism-based; design: dose 300 mg/kg; procedure, shortened: as §2
# Mus musculus [9] = assay: Anticonvulsant activity in albino CF-1 mouse assessed as protection against 6 Hz psychomotor seizure at 100 mg/kg, ip after 0.25 hrs by minimal clonic seizure test; format: functional; procedure, shortened: as §3
# Mus musculus [10] = assay: Neurotoxicity in albino CF-1 mouse assessed as motor impairment at 300 mg/kg, ip after 4 hrs by rotarod test; format: toxicity, organism-based; design: dose 300 mg/kg, route intraperitoneal; conditions: in vivo; procedure, shortened: as §1
# Mus musculus [11] = assay: Anticonvulsant activity in albino CF-1 mouse assessed as protection against 6 Hz psychomotor seizure at 100 mg/kg, ip after 2 hrs by minimal clonic seizure test; format: functional; procedure, shortened: as §3
# Mus musculus [12] = assay: Anticonvulsant activity in albino CF-1 mouse assessed as protection against subcutaneous metrazol-induced seizures at 300 mg/kg, ip after 4 hrs; format: functional, organism-based; design: dose 300 mg/kg; procedure, shortened: as §4
# [13] = Neuroprotective activity in hippocampal slices assessed as protection against NMDA-induced cell death after 4 hrs; format: functional, tissue-based; conditions: Hippocampus
# Procedure, shortened: (§5)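 Organotypic hippocampal slice cultures exposed to NMDA or kainic acid alone or with test compound; propidium iodide in all wells, cell death read as PI fluorescence intensity; qualitative primary screen.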
# Mus musculus [14] = assay: Anticonvulsant activity in ip dosed albino CF-1 mouse assessed as dose required to protect against maximal electroshock-induced seizures after 4 hrs; format: functional; procedure, shortened: as §2
# [15] = Neuroprotective activity in hippocampal slices assessed as protection against kainic acid-induced cell death after 4 hrs; format: functional, tissue-based; conditions: Hippocampus; procedure, shortened: as §5
# Mus musculus [16] = assay: Anticonvulsant activity in albino CF-1 mouse assessed as protection against 6 Hz psychomotor seizure at 100 mg/kg, ip after 1 hr by minimal clonic seizure test; format: functional; procedure, shortened: as §3
# Mus musculus [17] = assay: Anticonvulsant activity in albino CF-1 mouse assessed as protection against maximal electroshock-induced seizures at 300 mg/kg, ip after 4 hrs; format: functional, organism-based; design: dose 300 mg/kg; procedure, shortened: as §2
# Rattus norvegicus = assay: Anticonvulsant activity in Sprague-Dawley rat assessed as protection against pilocarpine-induced status epilepticus at 600 mg/kg, ip; format: functional, organism-based; design: dose 600 mg/kg
# Procedure, shortened: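 Male albino Sprague Dawley rats (150–180 g) dosed i.p., then challenged with pilocarpine; qualitative screen scored as protection or no protection, seizure severity graded on the Racine scale; N/F and deaths recorded, time taken post first Stage III seizure.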
Structure (SMILES),Activity (Mus musculus [2]),Activity (Mus musculus [3]),Activity (Mus musculus [4]),Activity (Mus musculus [5]),logP at 24 h [6],Activity (Mus musculus [7]),Activity (Mus musculus [8]),Activity (Mus musculus [9]),Activity (Mus musculus [10]),Activity (Mus musculus [12]),Activity (Mus musculus [17]),Activity (Mus musculus [11]),Activity (Mus musculus [16]),further results
Cc1ccc(Oc2ccc(/C=N\NC(=O)c3ccncc3)cc2)cc1,Non-toxic,inactive,inactive,inactive,3.65,Active,inactive,Active,Non-toxic,inactive,–,–,–,ED50 (Mus musculus [1]): > 200 mg/kg; Activity (Mus musculus [11]; route intraperitoneal): 50%; Activity [13]: inactive; Activity (Mus musculus [14]): 300 mg/kg; Activity [15]: inactive; Activity (Mus musculus [16]; route intraperitoneal): 75%
O=C(N/N=C\c1ccc(Oc2ccccc2)cc1)c1ccncc1,Non-toxic,inactive,–,inactive,3.37,–,inactive,–,Non-toxic,inactive,inactive,–,–,–
Cc1cc(Oc2ccc(/C=N\NC(=O)c3ccncc3)cc2)ccc1Cl,Non-toxic,inactive,inactive,inactive,4.21,inactive,inactive,Active,Non-toxic,inactive,inactive,inactive,inactive,–
O=C(N/N=C\c1ccc(Oc2ccc3ccccc3c2)cc1)c1ccncc1,Non-toxic,inactive,–,inactive,4.52,–,inactive,–,Non-toxic,inactive,inactive,–,–,–
O=C(N/N=C\c1ccc(Oc2ccc3c(c2)OCO3)cc1)c1ccncc1,Non-toxic,inactive,–,inactive,3.2,–,inactive,–,Non-toxic,inactive,inactive,–,–,–
O=C(N/N=C\c1ccc(Oc2ccc([N+](=O)[O-])cc2)cc1)c1ccncc1,Non-toxic,inactive,–,inactive,3.23,–,inactive,–,Non-toxic,inactive,inactive,–,–,–
O=C(N/N=C\c1ccc(Oc2ccc(Cl)cc2)cc1)c1ccncc1,Non-toxic,inactive,–,inactive,3.95,–,inactive,–,–,inactive,inactive,–,–,–
O=C1Nc2ccccc2/C1=N\NC(=O)c1ccncc1,–,inactive,inactive,inactive,–,–,inactive,Active,–,inactive,inactive,inactive,Active,Activity (Rattus norvegicus): inactive; Activity (Mus musculus [7]; route intraperitoneal): 50%
O=C(N/N=C\c1ccc(Oc2ccc(Br)cc2)cc1)c1ccncc1,Non-toxic,inactive,inactive,inactive,4.03,inactive,inactive,inactive,Non-toxic,inactive,inactive,Active,inactive,–
